Columns and labels:
Hepatitis B virus [1] = experiment: Antiviral activity against Hepatitis B virus infected in HepG2.2.15 assessed as inhibition of HBsAg production at <245.1 +/- 4.8 uM by EIA; type: functional, organism-based; conditions: hepg2 2.2.15
Hepatitis B virus [2] = experiment: Antiviral activity against Hepatitis B virus infected in HepG2.2.15 assessed as inhibition of HBV replication at <245.1 +/- 4.8 uM by quantitative Southern blot hybridization analysis; type: functional, organism-based; conditions: hepg2 2.2.15
[3] = Cytotoxicity against human HepG2(2.2.15) after 9 days by neutral dye uptake method; type: cell-based; conditions: HepG2(2.2.15) cells
Procedure, shortened: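 Confluent 2.2.15 cells were exposed to compound in culture medium for 9 consecutive days, with untreated controls on every plate. Viability was read as neutral red uptake by absorbance at 510 nm relative to untreated cells, giving CC50. Mean and SD of three separate experiments.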

Hepatitis B virus [4] = experiment: Antiviral activity against Hepatitis B virus infected in HepG2.2.15 assessed as inhibition of HBsAg production at <227.0 +/- 4.1 uM by EIA; type: functional, organism-based; conditions: hepg2 2.2.15
Hepatitis B virus [5] = experiment: Antiviral activity against Hepatitis B virus infected in HepG2.2.15 assessed as inhibition of HBV replication at <227.0 +/- 4.1 uM by quantitative Southern blot hybridization analysis; type: functional, organism-based; conditions: hepg2 2.2.15
Hepatitis B virus [6] = experiment: Antiviral activity against Hepatitis B virus infected in HepG2.2.15 assessed as inhibition of HBV replication at <86.9 +/- 3.6 uM by quantitative Southern blot hybridization analysis; type: functional, organism-based; conditions: hepg2 2.2.15
Hepatitis B virus [7] = experiment: Antiviral activity against Hepatitis B virus infected in HepG2.2.15 assessed as inhibition of HBsAg production at <86.9 +/- 3.6 uM by EIA; type: functional, organism-based; conditions: hepg2 2.2.15
Hepatitis B virus [8] = experiment: Antiviral activity against Hepatitis B virus infected in HepG2.2.15 assessed as inhibition of HBsAg production by EIA; type: functional, organism-based; conditions: HepG2 2.2.15
Procedure, shortened: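 HBsAg secreted into the medium by confluent 2.2.15 cultures (RPMI 1640, 2% FBS) measured by semiquantitative enzyme immunoassay eight days after the first of eight consecutive daily treatments. Medium and compound were renewed daily, with an untreated cell control. Gives the 50% inhibitory concentration; mean and SD from three separate experiments.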

Hepatitis B virus [9] = experiment: Antiviral activity against Hepatitis B virus infected in HepG2.2.15 assessed as inhibition of HBV replication at <209.8 +/- 4.7 uM by quantitative Southern blot hybridization analysis; type: functional, organism-based; conditions: hepg2 2.2.15
[10] = Selectivity index, ratio of CC50 for human HepG2.2.15 cells to IC50 for inhibition of HBsAg production; type: functional
Procedure, shortened: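 SI = CC50/IC50. CC50 is from neutral red uptake after 9 days of treatment. IC50 is from HBsAg EIA after eight daily doses, in 2.2.15 cells.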

Hepatitis B virus [11] = experiment: Antiviral activity against Hepatitis B virus infected in HepG2.2.15 assessed as inhibition of HBV replication at <74.8 +/- 3.9 uM by quantitative Southern blot hybridization analysis; type: functional, organism-based; conditions: hepg2 2.2.15
Hepatitis B virus [12] = experiment: Antiviral activity against Hepatitis B virus infected in HepG2.2.15 assessed as inhibition of HBsAg production at <74.8 +/- 3.9 uM by EIA; type: functional, organism-based; conditions: hepg2 2.2.15
Hepatitis B virus [13] = experiment: Antiviral activity against Hepatitis B virus infected in HepG2.2.15 assessed as inhibition of HBV replication at <64.5 +/- 2.8 uM by quantitative Southern blot hybridization analysis; type: functional, organism-based; conditions: hepg2 2.2.15
[14] = Selectivity index, ratio of CC50 for human HepG2.2.15 cells to IC50 for inhibition of Hepatitis B virus DNA replication; type: functional
Procedure, shortened: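 SI = CC50/IC50. CC50 is from neutral red uptake after 9 days of treatment. IC50 is from Southern blot of intracellular HBV DNA after eight daily doses, in 2.2.15 cells.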

Hepatitis B virus [15] = experiment: Antiviral activity against Hepatitis B virus infected in HepG2.2.15 assessed as inhibition of HBV replication by quantitative Southern blot hybridization analysis; type: functional, organism-based; conditions: HepG2 2.2.15
Procedure, shortened: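 Confluent 2.2.15 cells in RPMI 1640 with 2% FBS, dosed daily for eight consecutive days, with medium and compound replaced each day; untreated cell control. Intracellular HBV DNA quantified by Southern blot hybridization eight days after first treatment. IC50 is 50% inhibitory concentration; mean and SD of three separate experiments.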

Hepatitis B virus [16] = experiment: Antiviral activity against Hepatitis B virus infected in HepG2.2.15 assessed as inhibition of HBsAg production at <76.3 +/- 3.3 uM by EIA; type: functional, organism-based; conditions: hepg2 2.2.15
Hepatitis B virus [17] = experiment: Antiviral activity against Hepatitis B virus infected in HepG2.2.15 assessed as inhibition of HBsAg production at <101.2 +/- 3.8 by EIA; type: functional, organism-based; conditions: hepg2 2.2.15
Hepatitis B virus [18] = experiment: Antiviral activity against Hepatitis B virus infected in HepG2.2.15 assessed as inhibition of HBsAg production at <80.1 +/- 3.5 uM by EIA; type: functional, organism-based; conditions: hepg2 2.2.15
Hepatitis B virus [19] = experiment: Antiviral activity against Hepatitis B virus infected in HepG2.2.15 assessed as inhibition of HBsAg production at <60.8 +/- 4.6 uM by EIA; type: functional, organism-based; conditions: hepg2 2.2.15
Hepatitis B virus [20] = experiment: Antiviral activity against Hepatitis B virus infected in HepG2.2.15 assessed as inhibition of HBsAg production at <91.2 +/- 3.5 uM by EIA; type: functional, organism-based; conditions: hepg2 2.2.15
Hepatitis B virus [21] = experiment: Antiviral activity against Hepatitis B virus infected in HepG2.2.15 assessed as inhibition of HBV replication at <64.5 +/- 4.2 uM by quantitative Southern blot hybridization analysis; type: functional, organism-based; conditions: hepg2 2.2.15
Hepatitis B virus [22] = experiment: Antiviral activity against Hepatitis B virus infected in HepG2.2.15 assessed as inhibition of HBsAg production at <64.5 +/- 4.2 uM by EIA; type: functional, organism-based; conditions: hepg2 2.2.15
Hepatitis B virus [23] = experiment: Antiviral activity against Hepatitis B virus infected in HepG2.2.15 assessed as inhibition of HBsAg production at <163.9 +/- 4.4 uM by EIA; type: functional, organism-based; conditions: hepg2 2.2.15
Hepatitis B virus [24] = experiment: Antiviral activity against Hepatitis B virus infected in HepG2.2.15 assessed as inhibition of HBV replication at <102.7 +/- 3.3 uM by quantitative Southern blot hybridization analysis; type: functional, organism-based; conditions: hepg2 2.2.15
Hepatitis B virus [25] = experiment: Antiviral activity against Hepatitis B virus infected in HepG2.2.15 assessed as inhibition of HBsAg production at <102.7 +/- 3.3 uM by EIA; type: functional, organism-based; conditions: hepg2 2.2.15
Hepatitis B virus [26] = experiment: Antiviral activity against Hepatitis B virus infected in HepG2.2.15 assessed as inhibition of HBV replication at <900.5 +/- 5.3 uM by quantitative Southern blot hybridization analysis; type: functional, organism-based; conditions: hepg2 2.2.15
Hepatitis B virus [27] = experiment: Antiviral activity against Hepatitis B virus infected in HepG2.2.15 assessed as inhibition of HBV replication at <556.9 +/- 1.8 uM by quantitative Southern blot hybridization analysis; type: functional, organism-based; conditions: hepg2 2.2.15
Hepatitis B virus [28] = experiment: Antiviral activity against Hepatitis B virus infected in HepG2.2.15 assessed as inhibition of HBV replication at <757.8 +/- 4.3 uM by quantitative Southern blot hybridization analysis; type: functional, organism-based; conditions: hepg2 2.2.15
Hepatitis B virus [29] = experiment: Antiviral activity against Hepatitis B virus infected in HepG2.2.15 assessed as inhibition of HBV replication at <739.9 +/- 3.6 uM by quantitative Southern blot hybridization analysis; type: functional, organism-based; conditions: hepg2 2.2.15
Hepatitis B virus [30] = experiment: Antiviral activity against Hepatitis B virus infected in HepG2.2.15 assessed as inhibition of HBV replication at <622.8 +/- 3.4 uM by quantitative Southern blot hybridization analysis; type: functional, organism-based; conditions: hepg2 2.2.15
Hepatitis B virus [31] = experiment: Antiviral activity against Hepatitis B virus infected in HepG2.2.15 assessed as inhibition of HBV replication at <506.3 +/- 3.2 uM by quantitative Southern blot hybridization analysis; type: functional, organism-based; conditions: hepg2 2.2.15
Hepatitis B virus [32] = experiment: Antiviral activity against Hepatitis B virus infected in HepG2.2.15 assessed as inhibition of HBsAg production at <2183.1 +/- 4.1 by EIA; type: functional, organism-based; conditions: hepg2 2.2.15

SMILES | CC50 at 216 h [3] | IC50 (Hepatitis B virus [8]) | Selectivity Index [10] | Selectivity Index [14] | also measured
CN(C)Cc1c(O)ccc2c1nc(CSc1ccccc1)n2C | 245 µM | – | – | – | IC50 (Hepatitis B virus [1]): Not Active; IC50 (Hepatitis B virus [2]): Not Active
Cn1c(CSc2ccccc2)nc2c(CN3CCCC3)c(O)ccc21 | 227 µM | – | – | – | IC50 (Hepatitis B virus [4]): Not Active; IC50 (Hepatitis B virus [5]): Not Active
Cn1c(CSc2ccccc2)nc2c(CN3CCOCC3)c(O)ccc21 | 86.9 µM | – | – | – | IC50 (Hepatitis B virus [6]): Not Active; IC50 (Hepatitis B virus [7]): Not Active
CN1CCN(Cc2c(O)ccc3c2nc(CSc2ccccc2)n3C)CC1 | 210 µM | 27 µM | 7.8 | – | IC50 (Hepatitis B virus [9]): Not Active
Cn1c(CSc2ccc(F)cc2)nc2c(CN3CCCC3)c(O)ccc21 | 74.8 µM | – | – | – | IC50 (Hepatitis B virus [11]): Not Active; IC50 (Hepatitis B virus [12]): Not Active
CN1CCN(Cc2c(O)ccc3c2nc(CSc2ccc(F)cc2)n3C)CC1 | 64.5 µM | 10.7 µM | 6 | – | IC50 (Hepatitis B virus [13]): Not Active
Cn1c(CSc2ccccc2)nc2c(Cn3ccnc3)c(O)ccc21 | 76.3 µM | – | – | 8.4 | IC50 (Hepatitis B virus [15]): 9.1 µM; IC50 (Hepatitis B virus [16]): Not Active
Cc1nccn1Cc1c(O)ccc2c1nc(CSc1ccccc1)n2C | 101 µM | – | – | 13 | IC50 (Hepatitis B virus [15]): 7.8 µM; IC50 (Hepatitis B virus [17]): Not Active
Cn1c(CSc2ccc(F)cc2)nc2c(Cn3ccnc3)c(O)ccc21 | 80.1 µM | – | – | 6.9 | IC50 (Hepatitis B virus [15]): 11.6 µM; IC50 (Hepatitis B virus [18]): Not Active
Cc1ccc(SCc2nc3c(Cn4ccnc4)c(O)ccc3n2C)cc1 | 60.8 µM | – | – | 1.9 | IC50 (Hepatitis B virus [19]): Not Active; IC50 (Hepatitis B virus [15]): 32.6 µM
Cc1ccc(SCc2nc3c(Cn4ccnc4C)c(O)ccc3n2C)cc1 | 91.2 µM | – | – | 2.5 | IC50 (Hepatitis B virus [20]): Not Active; IC50 (Hepatitis B virus [15]): 36.1 µM
COc1ccc(SCc2nc3c(Cn4ccnc4)c(O)ccc3n2C)cc1 | 64.5 µM | – | – | – | IC50 (Hepatitis B virus [21]): Not Active; IC50 (Hepatitis B virus [22]): Not Active
COc1ccc(SCc2nc3c(Cn4ccnc4C)c(O)ccc3n2C)cc1 | 164 µM | – | – | 3.7 | IC50 (Hepatitis B virus [23]): Not Active; IC50 (Hepatitis B virus [15]): 44.5 µM
COc1cccc(SCc2nc3c(Cn4ccnc4C)c(O)ccc3n2C)c1 | 103 µM | – | – | – | IC50 (Hepatitis B virus [24]): Not Active; IC50 (Hepatitis B virus [25]): Not Active
Cn1c(C[S+]([O-])c2ccccc2)nc2c(CN3CCOCC3)c(O)ccc21 (configuration not stated) | 900 µM | 401 µM | 2.2 | – | IC50 (Hepatitis B virus [26]): Not Active
Cn1c(C[S+]([O-])c2ccccc2)nc2c(Cn3ccnc3)c(O)ccc21 (configuration not stated) | 557 µM | 189 µM | 2.9 | – | IC50 (Hepatitis B virus [27]): Not Active
Cc1ccc([S+]([O-])Cc2nc3c(Cn4ccnc4)c(O)ccc3n2C)cc1 (configuration not stated) | 758 µM | 176 µM | 4.3 | – | IC50 (Hepatitis B virus [28]): Not Active
Cn1c(CS(=O)(=O)c2ccccc2)nc2c(CN3CCOCC3)c(O)ccc21 | 740 µM | 326 µM | 2.3 | – | IC50 (Hepatitis B virus [29]): Not Active
Cn1c(CS(=O)(=O)c2ccccc2)nc2c(Cn3ccnc3)c(O)ccc21 | 623 µM | 70.2 µM | 8.9 | – | IC50 (Hepatitis B virus [30]): Not Active
Cc1ccc(S(=O)(=O)Cc2nc3c(Cn4ccnc4)c(O)ccc3n2C)cc1 | 506 µM | 62.6 µM | 8.1 | – | IC50 (Hepatitis B virus [31]): Not Active
Nc1ccn([C@@H]2CS[C@H](CO)O2)c(=O)n1 [LAMIVUDINE] | 2180 µM | – | – | 9.1 | IC50 (Hepatitis B virus [32]): Not Active
